In ChEMBL document CHEMBL2311383, “Discovery of piperazin-1-ylpyridazine-based potent and selective stearoyl-CoA desaturase-1 inhibitors for the treatment of obesity and metabolic syndrome” (J Med Chem, 2013):
Activity calls are given as the source filed them. No cut-off for these calls is given here.

How the values were obtained:
[1] = target: Acyl-CoA (8-3)-desaturase (Rattus norvegicus) (UniProt Q920R3); assay: Inhibition of delta5 desaturase in Sprague-Dawley rat liver microsome at 10 uM; type: microsomes
Rattus norvegicus [2] = assay: In vivo inhibition of SCD1 in Lewis rat liver microsome at 15 mg/kg, ip administered qd for 2 days; type: functional; settings: 48 h, route intraperitoneal
Outline: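 Lewis rats fed high-carbohydrate diet for one week, fasted 4 h, then dosed orally (0.1–1 mg/kg in 0.2% Tween 20/1% CMC; n = 4), killed 4 h later; ip arm 15 mg/kg once daily for two days. Liver microsomes prepared, SCD1 activity measured by tritiated water release from [9,10-3H]stearoyl-CoA. Mean ± SD of at least four rats.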

[3] = Apparent permeability from basolateral to apical side in human Caco2 cells; type: ADME, cell-based; settings: Caco-2
Outline: (§1)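 Caco-2 monolayers; apparent permeability a-to-b and b-to-a reported in 10⁻⁶ cm/s.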

[4] = Metabolic stability in rat liver microsome after 30 mins by LC/MS/MS analysis; type: ADME; settings: liver microsomes, read-out: Stability
Outline: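 Compound incubated 30 min with rat liver microsomes; percent parent remaining by LC/MS/MS.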

[5] = Apparent permeability from apical to basolateral side in human Caco2 cells; type: ADME, cell-based; settings: Caco-2; outline: as §1
Stearoyl-CoA desaturase = target: T1, Stearoyl-CoA desaturase (Homo sapiens, UniProt O00767); assay: Inhibition of SCD1 in human HepG2 cells using [14C]-stearate substrate assessed as decreased production of [14C]-oleic acid after 24 hrs; type: cell-based
T1 sequence (O00767 whole entry): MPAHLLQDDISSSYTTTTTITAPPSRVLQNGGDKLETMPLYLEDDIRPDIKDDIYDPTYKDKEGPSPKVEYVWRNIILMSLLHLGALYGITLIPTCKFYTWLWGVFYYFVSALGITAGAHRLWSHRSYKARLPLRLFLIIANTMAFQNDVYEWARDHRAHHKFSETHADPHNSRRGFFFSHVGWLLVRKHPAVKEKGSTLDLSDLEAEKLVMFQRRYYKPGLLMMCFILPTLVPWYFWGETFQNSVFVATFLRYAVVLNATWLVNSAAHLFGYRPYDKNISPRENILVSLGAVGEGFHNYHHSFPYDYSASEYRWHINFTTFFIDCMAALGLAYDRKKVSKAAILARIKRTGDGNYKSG

[6] = target: Acyl-CoA 6-desaturase (Rattus norvegicus) (UniProt Q9Z122); assay: Inhibition of delta6 desaturase in Sprague-Dawley rat liver microsome using cis,cis-9,12-octadecadienoic acid substrate at 10 uM
Acyl-CoA desaturase 1 = target: T2, Acyl-CoA desaturase 1 (Mus musculus, UniProt P13516); assay: Inhibition of SCD1 in ICR mouse liver microsome using [9,10 3H]- stearoyl-Coenzyme A substrate assessed as decreased production of tritiated water after 20 min by scintillation counting analysis
T2 sequence (P13516 whole entry): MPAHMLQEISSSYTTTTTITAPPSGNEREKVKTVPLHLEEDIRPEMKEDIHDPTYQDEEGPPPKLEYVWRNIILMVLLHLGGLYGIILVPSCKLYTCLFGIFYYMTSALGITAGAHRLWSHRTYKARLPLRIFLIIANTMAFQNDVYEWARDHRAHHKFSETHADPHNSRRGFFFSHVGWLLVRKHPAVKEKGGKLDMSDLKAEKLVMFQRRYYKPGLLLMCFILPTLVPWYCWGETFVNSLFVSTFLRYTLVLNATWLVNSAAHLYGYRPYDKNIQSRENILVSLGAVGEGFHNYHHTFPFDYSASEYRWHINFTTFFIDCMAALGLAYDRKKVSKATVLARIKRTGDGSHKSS

Rattus norvegicus [7] = assay: In vivo inhibition of SCD1 in Lewis rat liver microsome at 1 mg/kg, po after 4 hrs
[8] = Oral bioavailability in Lewis rat at 5 mg/kg; type: ADME, organism-based; settings: in vivo
Outline: (§2)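 Lewis rats, IV 3 mg/kg and PO 10 mg/kg unless otherwise stated (some at PO 5 mg/kg, IV 1 mg/kg, or IV 1/PO 2 mg/kg). At least two rats IV, three rats PO, averaged. Plasma t1/2 (h), AUC 0–∞ (μM·h), Vss (L/kg), clearance ((L/h)/kg), Cmax (μM), Tmax (h), oral bioavailability (%).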

[9] = Cmax in Lewis rat at 5 mg/kg, po; type: ADME, organism-based; set-up: dose 5 mg/kg, route oral; settings: in vivo; outline: as §2
[10] = Tmax in Lewis rat at 5 mg/kg, po; type: ADME, organism-based; set-up: dose 5 mg/kg, route oral; settings: in vivo; outline: as §2
[11] = Clearance in Lewis rat at 3 mg/kg, iv; type: ADME, organism-based; set-up: dose 3 mg/kg, route intravenous; settings: in vivo; outline: as §2
[12] = Volume of distribution at steady state in Lewis rat at 3 mg/kg, iv; type: ADME, organism-based; set-up: dose 3 mg/kg, route intravenous; settings: in vivo, read-out: Vdss; outline: as §2
[13] = Half life in Lewis rat at 3 mg/kg, iv; type: ADME, organism-based; set-up: dose 3 mg/kg, route intravenous; settings: in vivo; outline: as §2
[14] = Clearance in Lewis rat at 1 mg/kg, iv; type: ADME, organism-based; set-up: dose 1 mg/kg, route intravenous; settings: in vivo; outline: as §2
[15] = AUC (0 to infinity) in Lewis rat at 1 mg/kg, iv; type: ADME, organism-based; set-up: time infinity, dose 1 mg/kg, route intravenous; settings: plasma; outline: as §2
[16] = Volume of distribution at steady state in Lewis rat at 1 mg/kg, iv; type: ADME, organism-based; set-up: dose 1 mg/kg, route intravenous; settings: in vivo, read-out: Vdss; outline: as §2
[17] = Half life in Lewis rat at 1 mg/kg, iv; type: ADME, organism-based; set-up: dose 1 mg/kg, route intravenous; settings: in vivo; outline: as §2
[18] = Oral bioavailability in Lewis rat at 2 mg/kg; type: ADME, organism-based; settings: in vivo; outline: as §2
[19] = AUC (0 to infinity) in Lewis rat at 2 mg/kg, po; type: ADME, organism-based; set-up: time infinity, dose 2 mg/kg, route oral; settings: plasma; outline: as §2
[20] = Tmax in Lewis rat at 2 mg/kg, po; type: ADME, organism-based; set-up: dose 2 mg/kg, route oral; settings: in vivo; outline: as §2
[21] = Cmax in Lewis rat at 2 mg/kg, po; type: ADME, organism-based; set-up: dose 2 mg/kg, route oral; settings: in vivo; outline: as §2

Chain of Acyl-CoA 6-desaturase (Rattus norvegicus) (Q9Z122 whole entry, looked up): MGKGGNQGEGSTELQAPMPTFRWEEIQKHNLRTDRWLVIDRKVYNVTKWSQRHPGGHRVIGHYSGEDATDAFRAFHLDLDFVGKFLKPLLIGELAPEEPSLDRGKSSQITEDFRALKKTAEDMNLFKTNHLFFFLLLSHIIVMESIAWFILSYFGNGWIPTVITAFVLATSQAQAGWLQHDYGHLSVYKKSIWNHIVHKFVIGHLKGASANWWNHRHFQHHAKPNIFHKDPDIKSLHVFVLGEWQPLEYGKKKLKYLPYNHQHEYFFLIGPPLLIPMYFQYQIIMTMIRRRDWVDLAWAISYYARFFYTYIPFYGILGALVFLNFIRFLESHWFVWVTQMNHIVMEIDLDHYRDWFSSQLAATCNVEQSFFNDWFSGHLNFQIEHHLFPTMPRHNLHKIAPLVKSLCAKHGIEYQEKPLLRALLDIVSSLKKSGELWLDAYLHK
Chain of Acyl-CoA (8-3)-desaturase (Rattus norvegicus) (Q920R3 whole entry, looked up): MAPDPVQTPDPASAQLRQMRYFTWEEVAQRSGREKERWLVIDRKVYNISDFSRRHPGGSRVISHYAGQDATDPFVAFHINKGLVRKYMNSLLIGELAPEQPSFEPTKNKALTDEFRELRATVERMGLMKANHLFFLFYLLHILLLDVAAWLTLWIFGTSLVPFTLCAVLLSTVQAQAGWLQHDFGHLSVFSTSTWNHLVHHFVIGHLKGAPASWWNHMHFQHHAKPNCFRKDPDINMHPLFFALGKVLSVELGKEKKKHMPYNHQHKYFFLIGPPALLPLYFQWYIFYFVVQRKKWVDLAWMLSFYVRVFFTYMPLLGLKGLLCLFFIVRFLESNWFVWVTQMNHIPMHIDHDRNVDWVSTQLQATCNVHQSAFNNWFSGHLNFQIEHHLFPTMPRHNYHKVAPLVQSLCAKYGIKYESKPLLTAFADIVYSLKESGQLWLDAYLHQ

| inhibition [1] | Papp B→A [3] | remaining at 0.5 h [4] | Papp A→B [5] | inhibition [6] | IC50 (Acyl-CoA desaturase 1) | Structure (SMILES) | inhibition in vivo at 15 mg/kg (Rattus norvegicus [2]) | further results |
| --- | --- | --- | --- | --- | --- | --- | --- | --- |
| inactive | 21 ×10⁻⁶ cm/s | 36% | 21 ×10⁻⁶ cm/s | inactive | 72 nM | Cc1cc(C(=O)N2CCN(c3ccc(C(=O)NCCC4CC4)nn3)CC2)c(C(F)(F)F)o1 | < 30% | IC50 (Stearoyl-CoA desaturase): 62 nM |
| inactive | 2 ×10⁻⁶ cm/s | 65% | 2 ×10⁻⁶ cm/s | inactive | 7 nM | O=C(Nc1ccc(Cl)cc1)c1ccc(N2CCN(C(=O)c3ccccc3C(F)(F)F)CC2)nn1 | – | inhibition (Rattus norvegicus [7]): Active |
| inactive | 22 ×10⁻⁶ cm/s | 76% | 24 ×10⁻⁶ cm/s | inactive | 25 nM | O=C(NCCC1CC1)c1ccc(N2CCN(C(=O)c3ccccc3C(F)(F)F)CC2)nn1 | > 60% | bioavailability [8]: 46%; Cmax [9]: 900 nM; Tmax [10]: 1 h; clearance [11]: 31.7 mL/min/kg; Vd [12]: 2.2 L/kg; half-life [13]: 1 h |
| inactive | 23 ×10⁻⁶ cm/s | 92% | 25 ×10⁻⁶ cm/s | inactive | 11 nM | O=C(Nc1nc2ccccc2[nH]1)c1ccc(N2CCN(C(=O)c3ccccc3C(F)(F)F)CC2)nn1 | < 30% | clearance [14]: 21.7 mL/min/kg; AUC(0-inf) [15]: 1.6 µM·h; Vd [16]: 1.8 L/kg; half-life [17]: 1.1 h; bioavailability [18]: 19%; AUC(0-inf) [19]: 0.6 µM·h; Tmax [20]: 0.5 h; Cmax [21]: 70 nM |
